How the values were obtained:
[1] = tested on: Human immunodeficiency virus 1; assay: Antiviral activity against HIV1 harboring G140S/Q148H double mutant in presence of 10% FBS; format: functional, organism-based
Procedure, shortened: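 HIV-1 carrying G140S/Q148H double-mutant integrase; antiviral EC50 determined with 10% FBS in the medium.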

[2] = tested on: Human immunodeficiency virus 1; assay: Antiviral activity against wild type HIV1 in presence of 10% FBS; format: functional, organism-based
[3] = tested on: Human immunodeficiency virus 1; assay: Antiviral activity against HIV1 harboring Q148R mutant; format: functional, organism-based
[4] = Volume of distribution at steady state in Sprague-Dawley rat at 0.5 mg/kg, iv measured up to 4 hrs; format: ADME, organism-based; settings: in vivo, read-out: Vdss
Procedure, shortened: (§1)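 Male Sprague-Dawley rats dosed IV with compound as a PEG-400/ethanol (90:10) solution. Plasma exposure was followed for 4 h, and Cmax, t1/2, clearance and Vss were derived from that profile.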

[5] = Half life in Sprague-Dawley rat at 0.5 mg/kg, iv measured up to 4 hrs; format: ADME, organism-based; settings: in vivo; procedure, shortened: as §1
[6] = Clearance in Sprague-Dawley rat at 0.5 mg/kg, iv measured up to 4 hrs; format: ADME, organism-based; settings: in vivo; procedure, shortened: as §1
[7] = Cmax in Sprague-Dawley rat at 0.5 mg/kg, iv measured up to 4 hrs; format: ADME, organism-based; set-up: route intravenous, dose 0.5 mg/kg, time <=4; settings: in vivo; procedure, shortened: as §1
Integrase = Integrase (Human immunodeficiency virus 1, UniProt T1QYY3, G140S/Q148H); assay: Binding affinity to […] HIV1 integrase G140S/Q148H mutant
[8] = Binding affinity to wild type HIV1 integrase; set-up: species or system Human immunodeficiency virus 1
[9] = Volume of distribution at steady state in cynomolgus monkey at 1 mg/kg, iv; format: ADME, organism-based, Macaca fascicularis; settings: in vivo, read-out: Vdss
Procedure, shortened: (§2)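 Cynomolgus monkeys dosed IV or PO with compound formulated as a PEG-400/ethanol (90:10) solution. Oral bioavailability was taken from the PO versus IV exposure.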

[10] = Volume of distribution at steady state in Sprague-Dawley rat at 1 mg/kg, iv measured up to 4 hrs; format: ADME, organism-based; settings: in vivo, read-out: Vdss; procedure, shortened: as §1
[11] = tested on: Human immunodeficiency virus 1; assay: Antiviral activity against HIV1 harboring G140S/Q148H double mutant in presence of HSA; format: functional, organism-based
[12] = Cmax in Sprague-Dawley rat at 1 mg/kg, iv measured up to 4 hrs; format: ADME, organism-based; set-up: route intravenous, dose 1 mg/kg, time <=4; settings: in vivo; procedure, shortened: as §1
[13] = AUC in cynomolgus monkey at 5 mg/kg, po; format: ADME, organism-based, Macaca fascicularis; set-up: dose 5 mg/kg; settings: in vivo; procedure, shortened: as §2
[14] = AUC in Beagle dog at 5 mg/kg, po; format: ADME, organism-based, Canis lupus familiaris; set-up: dose 5 mg/kg; settings: in vivo
[15] = Half life in Sprague-Dawley rat at 1 mg/kg, iv measured up to 4 hrs; format: ADME, organism-based; settings: in vivo; procedure, shortened: as §1
[16] = Clearance in Sprague-Dawley rat at 1 mg/kg, iv measured up to 4 hrs; format: ADME, organism-based; settings: in vivo; procedure, shortened: as §1
[17] = Ratio of EC50 for Antiviral activity against HIV1 harboring G140S/Q148H double mutant in presence of 10% FBS to EC50 for antiviral activity against HIV1 harboring G140S/Q148H double mutant in presence of HSA; format: functional, Human immunodeficiency virus 1
[18] = Oral bioavailability in Sprague-Dawley rat at 5 mg/kg; format: ADME, organism-based; settings: in vivo
[19] = Clearance in Beagle dog at 1 mg/kg, iv; format: ADME, organism-based, Canis lupus familiaris; settings: in vivo
[20] = Clearance in cynomolgus monkey at 1 mg/kg, iv; format: ADME, organism-based, Macaca fascicularis; settings: in vivo; procedure, shortened: as §2
[21] = Volume of distribution at steady state in Beagle dog at 1 mg/kg, iv; format: ADME, organism-based, Canis lupus familiaris; settings: in vivo, read-out: Vdss
[22] = AUC in Sprague-Dawley rat at 5 mg/kg, po; format: ADME, organism-based; set-up: dose 5 mg/kg; settings: in vivo
[23] = Half life in cynomolgus monkey at 1 mg/kg, iv; format: ADME, organism-based, Macaca fascicularis; settings: in vivo; procedure, shortened: as §2
[24] = Oral bioavailability in Beagle dog at 5 mg/kg; format: ADME, organism-based, Canis lupus familiaris; settings: in vivo
[25] = Oral bioavailability in cynomolgus monkey at 5 mg/kg; format: ADME, organism-based, Macaca fascicularis; settings: in vivo; procedure, shortened: as §2
[26] = Half life in Beagle dog at 1 mg/kg, iv; format: ADME, organism-based, Canis lupus familiaris; settings: in vivo

SMILES	EC50 [1] [µM]	EC50 [2] [µM]	further results
Cc1cc(F)ccc1CNC(=O)c1nc2n(c(=O)c1O)CC1CCC2(NC(=O)C(=O)N(C)C)CC1	0.558	0.0013	
CCOC(=O)C(=O)NC12CCC(CC1)Cn1c2nc(C(=O)NCc2ccc(F)cc2)c(O)c1=O	> 8	0.021	
CN(C)C(=O)C(=O)NC12CCC(CC1)Cn1c2nc(C(=O)NCc2ccc(F)c(Cl)c2)c(O)c1=O	0.006	0.0008	
CN(C)C(=O)C(=O)NC12CCC(CC1)Cn1c2nc(C(=O)NCc2ccc(F)c(F)c2)c(O)c1=O	0.017	0.0007	
CN(C)C(=O)CNC12CCC(CC1)Cn1c2nc(C(=O)NCc2ccc(F)cc2)c(O)c1=O	> 8	0.007	
CN(C)C(=O)C(=O)NC12CCC(CC1)Cn1c2nc(C(=O)NCc2ccc(F)cc2F)c(O)c1=O	0.037	0.0007	
CN(C)CC(=O)NC12CCC(CC1)Cn1c2nc(C(=O)NCc2ccc(F)cc2)c(O)c1=O	> 8	0.02	
CN(C)C(=O)C(=O)NC12CCC(CC1)Cn1c2nc(C(=O)NCc2ccc(F)cc2C(F)(F)F)c(O)c1=O	> 8	0.008	
CN(C)C(=O)C(=O)NC12CCC(Cn3c1nc(C(=O)NCc1ccc(F)cc1)c(O)c3=O)C2 (stereo not drawn)	0.039	0.002	EC50 [3]: 0.026 µM
CN(C)C(=O)C(=O)NC12CCC(CC1)Cn1c2nc(C(=O)NCc2ccc(F)cc2Cl)c(O)c1=O	1.32	0.0013	
CN(C)C(=O)C(=O)NC12CCC(CC1)Cn1c2nc(C(=O)NCc2ccc(F)cc2S(C)(=O)=O)c(O)c1=O	> 8	0.011	
CN(C)C(=O)C(=O)NC12CCC(CC1)n1c2nc(C(=O)NCc2ccc(F)cc2)c(O)c1=O	> 8	0.008	
CN(C)C(=O)C(=O)NC12CCC(CC1)Cn1c2nc(C(=O)NCc2ccc(F)cc2)c(O)c1=O	0.01	0.001	Vd [4]: 0.63 L/kg; half-life [5]: 0.45 h; clearance [6]: 30.5 mL/min/kg; Cmax [7]: 1.93 µM; Ki (Integrase): 0.017 µM; Ki [8]: 0.002 µM
CN(C)C(=O)NC12CCC(CC1)Cn1c2nc(C(=O)NCc2ccc(F)cc2)c(O)c1=O	0.361	0.014	
CC(C)C(=O)C(=O)NC12CCC(CC1)Cn1c2nc(C(=O)NCc2ccc(F)cc2)c(O)c1=O	0.094	0.002	
Cc1cc(CNC(=O)c2nc3n(c(=O)c2O)CC2CCC3(NC(=O)C(=O)N(C)C)CC2)ccc1F	0.003	0.0007	Vd [9]: 0.26 L/kg; Vd [10]: 1.2 L/kg; EC50 [11]: 0.021 µM; Cmax [12]: 5.3 µM; AUC [13]: 2.89 µM·h; AUC [14]: 20.8 µM·h; half-life [15]: 12.3 h; clearance [16]: 12.6 mL/min/kg; Ratio EC50 [17]: 7; bioavailability [18]: 103%; clearance [19]: 7 mL/min/kg; clearance [20]: 13.5 mL/min/kg; Vd [21]: 0.3 L/kg; Ki (Integrase): 0.008 µM; AUC [22]: 14.7 µM·h; half-life [23]: 1.6 h; bioavailability [24]: 83%; bioavailability [25]: 23%; Ki [8]: 0.002 µM; half-life [26]: 1.6 h
CNC(=O)c1cc(F)ccc1CNC(=O)c1nc2n(c(=O)c1O)CC1CCC2(NC(=O)C(=O)N(C)C)CC1	> 8	0.06	
CN(C)C(=O)C(=O)NC12CCC(CC1)Cn1c2nc(C(=O)NCc2ccc(F)c(C(F)(F)F)c2)c(O)c1=O	0.032	0.0014	
